# High-throughput results (PubChem)
# DDE Tn6 FP inh: inhibitors of Tn6 peptide binding to fibrin DD(E), primary screen, biochemical, fluorescence polarization, human fibrin, Tn6 probe. Fibrin DD(E) TRITC-Tn6 fluorescence polarization displacement. inhibition, % at 8.3 µM. 0.21% of 370,000 active;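 active = inhibition above a per-campaign cutoff: mean of compounds within control limits plus 3 SD, cut at about 15% in these data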;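 also: 0% = median of all compound wells on the plate and 100% = blocking peptide control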
# TCR-CD3 inh: inhibitors of human TCR-CD3 interaction, primary screen, biochemical, fluorescence, TAMRA-labeled TCR probe. T-cell receptor (TCR). inhibition, % at 9.4 µM. 0.37% of 360,000 active; in the data active = inhibition above about 19%;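 also: recombinant mutant TCR 2C K166C tagged with TAMRA read by polarization; 0% = receptor in buffer alone and 100% = receptor with positive control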
# ABHD4 inh: ABHD4 inhibitors, primary screen, biochemical, fluorescence polarization, mouse | AID 720543, 2013 | 0.54% of 370,000 active | inhibition, % at 8.92 µM | (Lyso)-N-acylphosphatidylethanolamine lipase (Mus musculus), Q8VD66 | purified mABHD4, FP-Rh probe fluorescence polarization;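 active = inhibition exceeding the mean over every tested compound plus 3 SD, cut at about 30% in these data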;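 also: 0% = plate median of compound wells and 100% = S159A mutant with DMSO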
# Target sequence (Q8VD66 whole entry, looked up): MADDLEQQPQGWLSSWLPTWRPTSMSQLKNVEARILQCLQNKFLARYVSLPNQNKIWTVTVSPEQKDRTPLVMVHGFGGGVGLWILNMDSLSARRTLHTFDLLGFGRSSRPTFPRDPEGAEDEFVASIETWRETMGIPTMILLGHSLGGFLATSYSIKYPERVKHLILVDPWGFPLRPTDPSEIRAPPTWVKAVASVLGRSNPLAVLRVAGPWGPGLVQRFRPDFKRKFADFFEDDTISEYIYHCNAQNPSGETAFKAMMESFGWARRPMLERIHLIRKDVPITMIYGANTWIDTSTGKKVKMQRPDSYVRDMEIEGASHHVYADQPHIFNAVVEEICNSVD
#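 system = mouse ABHD4 enzyme, wild type | medium = HEPES pH 7.0, NaCl, Pluronic buffer | also added = FP-Rh probe | incubation = Enzyme–compound pre-incubation 45 min, then probe 60 min, both 25 °C | technique = fluorescence polarization, excitation 525 nm, emission 598 nm, BODIPY TMR filters | controls = S159A mutant high control, sample median low control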
# Tn7 DDE FP: inhibitors of Tn7 peptide binding to fibrin DD(E), primary screen, biochemical, fluorescence polarization, human fibrin, Tn7 probe. Fibrinogen beta chain (Homo sapiens), P02675. FP displacement of FITC-Tn7 peptide from fibrin DD(E); 0% = median of compound wells per plate. inhibition, % at 8.3 µM. 0.13% of 370,000 active. AID 720508, 2013;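 active = inhibition above the mean of compounds falling within the control limits plus 3 SD of them, cut at about 14% in these data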;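 also: 0% = plate median of compound wells and 100% = 10 µM Aha-Tn7 peptide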
#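 system = human fibrin DD(E) protein | quantity = DD(E) 2 µM final | medium = Tris/NaCl/CaCl2 buffer, pH 7.8 | also added = labelled Tn7 tracer, 0.1 µM | compound dosing = single point at 8.3 µM | timing = compound with protein 10 min, then 3 h after probe, room temperature | signal = FP measurement | benchmarks = Aha-Tn7 high control | repeats = one replicate per compound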
# HTRA1 inh: HTRA1 serine protease inhibitors, primary screen, biochemical, fluorescence polarization, HTS. AID 504803, 2011. inhibition, % at 5.96 µM. recombinant HTRA1, FP-rhodamine activity-based probe. 0.5% of 340,000 active; in the data active = inhibition above about 36%;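 also: 0% = enzyme with DMSO and 100% = wells lacking enzyme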
# Tn7 DDE conf: inhibitors of Tn7 peptide binding to fibrin DD(E), confirmation, biochemical, fluorescence polarization, human fibrin, Tn7 probe; shares compounds with Tn7 DDE FP; FP displacement of TRITC-Tn7 peptide from DD(E); 0% set at plate's compound-well median; inhibition, % at 8.3 µM; 5% of 460 active;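 active = inhibition above the campaign cutoff, the mean of compounds within control limits plus 3 SD, cut at about 14% in these data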;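 also: 100% = median FP of high control wells holding Aha-Tn7 inhibitor peptide; displacers lower polarization since freed probe rises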
# Tn7 DDE ctr: DD(E)-Tn7 binding inhibition, counter-screen; inhibition, % at 8.3 µM; 3% of 460 active; fibrin DD(E), TRITC-Tn7 probe displacement, fluorescence polarization; AID 720633; shares compounds with Tn7 DDE FP;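 active = inhibition above the cutoff, the mean of compounds lying between the control bounds plus 3 SD of those compounds, cut at about 17% in these data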;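 also: 0% = median of compound sample wells and 100% = excess unlabeled Aha-Tn7 peptide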
# * marks the source's active call; other numbers are inactive results; x = no result given. Sampled rows, rich in hits. Any-hit rate of the full collection: about 1.3%.
SMILES,DDE Tn6 FP inh,TCR-CD3 inh,ABHD4 inh,Tn7 DDE FP,HTRA1 inh,Tn7 DDE conf,Tn7 DDE ctr
O=C(CSc1nc2c(cnn2-c2ccc(F)cc2)c(=O)[nH]1)N1CCCCC1,3,3,1,15*,-8,1,0
Cc1ccc(NC(=O)c2ccc(NCCCN3CCC(C)CC3)c([N+](=O)[O-])c2)cc1F,-6,5,-2,15*,-1,3,3
COc1ccc(N=Nc2nc3cc(Br)c(Br)cc3n2C)c(OC)c1,0,9,14,28*,7,11,-3
C=CCNC(=O)c1nc2ccccc2s1,-5,-4,2,1,-9,x,x
CCOC(=O)c1sc2nc3n(c(=O)c2c1C)CCC3,8,-3,-3,15*,-4,3,2
COCCNC(=O)C(c1ccc(OC)cc1)N(Cc1ccco1)C(=O)CCC(=O)Nc1ccccn1 (stereo unspecified),-2,2,0,-3,-1,x,x
COc1ccc(S(=O)(=O)N2CCOCC2)cc1NC(=O)CCOc1ccc(C(C)(C)C)cc1,4,5,-6,15*,-5,6,-3
O=C(Nc1ccc(F)cc1F)Nc1sccc1-c1nc2ccccc2s1,-1,0,-28,15*,-31,8,1
CCOCCCNC(=S)N1CCC(C(=O)c2ccc(C)cc2)CC1,2,2,-1,14*,4,1,-4
COC(=O)C1=C(C)N(C)C(=NCc2ccc3c(c2)OCO3)NC1c1cccc(Cl)c1 (stereo unspecified),0,1,3,-2,x,x,x
COc1ccc(-c2cn3c(C)c(C(=O)Nc4cccc(NC(C)=O)c4)sc3n2)cc1,-4,7,-8,14*,0,5,-5
COc1cc(Br)c(/C=C/c2ccc3cccc(O)c3n2)cc1OC,-3,0,9,3,10,x,x
CC1CCN(C(=O)COC(=O)CCc2c[nH]c3ccccc23)CC1,0,-1,4,4,0,x,x
COc1ccc(C(C)=O)c(OC(=O)c2ccc(OC)c(OC)c2)c1,-8,2,-6,-1,1,x,x
Cc1ccccc1S(=O)Cc1ccc(C(=O)NC2CCN(Cc3ccccc3)CC2)o1 (stereo unspecified),-10,0,1,14*,7,5,-4
Cc1cccc2ccccc12,-6,3,-4,-11,x,x,x
O=C1CCCc2cc3c(cc21)CC1(C3)Cc2cc3c(cc2C1)C(=O)CCC3,5,1,-10,14*,-9,8,2
Cc1c(C)n(CC(O)CN2CCCCC2)c2ccccc12 (stereo unspecified),4,0,20,-6,4,x,x
CC(=O)Nc1ccc(NC(=O)c2c([N+](=O)[O-])cnn2C)cc1,5,8,1,15*,3,3,2
C=C[C@@H]1c2cc(C)ccc2N(S(=O)(=O)c2ccc(C)cc2)[C@H](c2ccccc2)C1(C#N)C#N,1,-5,-5,14*,-6,-1,-13
CC1CCC(C(C)C)C(OCC(O)CNC(C)(C)C)C1 (stereo unspecified),3,-1,-3,7,-10,x,x
O=C(c1ccco1)N1CCN(C2CN(C3CCCCC3)S(=O)(=O)C2)CC1 (stereo unspecified),7,0,-2,4,x,x,x
CCOC(=O)/C(C#N)=C1\CCCN1CC(N)=S,4,2,1,0,0,x,x
CCC1=Nc2cc(C(=O)O)ccc2Sc2ccc(Cl)cc21,3,-9,-5,15*,-8,-1,0
CCC1(c2ccccc2)NC(=O)N(CC(=O)Nc2ccc(OC)nc2)C1=O (stereo unspecified),-2,6,7,22*,-7,5,-4
